In brackets after ≈: the same amount, converted by molar mass.
Assays:
Streptococcus pyogenes = assay: Compound was tested for antibacterial activity against Streptococcus pyogenes; assay type: functional
Summary of the method: (§1)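 Inoculum made from colonies grown overnight on chocolate or blood agar, resuspended in liquid medium to 10' cfu/mL. Applied by Steers replicator to serial 2-fold peptide dilutions. Incubated overnight at 37 °C under 7% CO2. MIC = lowest concentration giving fewer than 10 colonies at 16-18 h.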

Proteus mirabilis = assay: Compound was tested for antibacterial activity against Proteus mirabilis; assay type: functional
Summary of the method: (§2)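 Agar dilution MIC on defined peptide susceptibility agar. Inoculum made by growing overnight in liquid peptide susceptibility medium, then diluting to about 1 × 10^7 cfu/mL. Applied by Steers replicator to plates carrying serial 2-fold peptide dilutions. Incubated overnight at 37 °C. MIC = lowest concentration allowing growth of fewer than 10 colonies after 16-18 h.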

Enterococcus faecalis = assay: Compound was tested for antibacterial activity against Streptococcus faecalis; assay type: functional; summary of the method: as §2
Escherichia coli [1] = assay: Compound was tested for antibacterial activity against Escherichia coli; assay type: functional; summary of the method: as §2
Streptococcus agalactiae = assay: Compound was tested for antibacterial activity against Streptococcus agalactiae; assay type: functional; summary of the method: as §1
Enterobacter cloacae = assay: Compound was tested for antibacterial activity against Enterobacter cloacae; assay type: functional; summary of the method: as §2
Haemophilus influenzae = assay: Compound was tested for antibacterial activity against Hemophilus influenzae; assay type: functional; summary of the method: as §1
Staphylococcus aureus = assay: Compound was tested for antibacterial activity against Staphylococcus aureus; assay type: functional; summary of the method: as §2
Shigella flexneri = assay: Compound was tested for antibacterial activity against Shigella flexneri; assay type: functional; summary of the method: as §2
[2] = tested on: Staphylococcus epidermidis; assay: Compound was tested for antibacterial activity against Staphylococcus epidermidis; assay type: functional; summary of the method: as §2
Morganella morganii = assay: Compound was tested for antibacterial activity against Morganella morganii; assay type: functional; summary of the method: as §2
[3] = biological target: Alanine racemase, biosynthetic (Escherichia coli K-12) (UniProt P0A6B4); assay: Compound was tested for enzyme activity against alanine racemase; per mg protein
Summary of the method: (§3)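 E. coli JSR-0 grown at 37 °C in Davis-Mingioli medium with Met/Pro (50 µg/mL) and Leu/Ile/Val (100 µg/mL). Some cultures had 5% sucrose or 500 µg/mL L-Ala. Agent added at ~100 Klett units; cells harvested after 30 min, washed and sonicated. Racemase read D→L in the supernatant, coupled to L-alanine dehydrogenase (NADH, 340 nm): 10 mM D-Ala, 5 mM NAD+, CHES pH 9.0, 37 °C.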

Escherichia coli [4] = assay: Compound was tested for enzyme activity against transaminase B; per mg protein
Summary of the method: (§4)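 Homogenates of E. coli JSR-0 taken 30 min after agent addition at ~100 Klett units (Davis-Mingioli medium with Met/Pro, Leu/Ile/Val, and in some cultures sucrose or L-Ala). Valine→α-ketoisovalerate transamination read in Tris-HCl pH 7.8 with pyridoxal phosphate and α-ketoglutarate at 37 °C. Timed aliquots derivatized with 2,4-dinitrophenylhydrazine; hydrazone read at 430 nm against a standard curve.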

Escherichia coli [5] = assay: Compound was tested for enzyme activity against transaminase B; per mg of protein; summary of the method: as §4
[6] = biological target: Alanine racemase, biosynthetic (Escherichia coli K-12) (UniProt P0A6B4); assay: Compound was tested for enzyme activity against alanine racemase; per mg of protein; summary of the method: as §3

Chain of Alanine racemase, biosynthetic (Escherichia coli K-12) (P0A6B4 whole entry): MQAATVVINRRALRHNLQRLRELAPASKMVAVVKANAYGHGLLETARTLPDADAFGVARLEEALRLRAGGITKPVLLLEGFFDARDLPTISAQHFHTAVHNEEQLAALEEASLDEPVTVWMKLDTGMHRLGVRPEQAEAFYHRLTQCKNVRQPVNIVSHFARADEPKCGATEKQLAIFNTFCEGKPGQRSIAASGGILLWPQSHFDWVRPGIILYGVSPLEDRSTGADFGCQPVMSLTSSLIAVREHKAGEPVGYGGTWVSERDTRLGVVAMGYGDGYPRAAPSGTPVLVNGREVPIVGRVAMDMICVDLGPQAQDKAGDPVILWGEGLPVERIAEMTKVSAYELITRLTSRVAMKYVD

MIC (Streptococcus pyogenes) [µg/mL]	MIC (Proteus mirabilis) [µg/mL]	MIC (Enterococcus faecalis) [µg/mL]	MIC (Escherichia coli [1]) [µg/mL]	MIC (Streptococcus agalactiae) [µg/mL]	MIC (Enterobacter cloacae) [µg/mL]	MIC (Haemophilus influenzae) [µg/mL]	MIC (Staphylococcus aureus) [µg/mL]	MIC (Shigella flexneri) [µg/mL]	MIC [2] [µg/mL]	MIC (Morganella morganii) [µg/mL]	specific activity [3] [µmol/min/mg]	specific activity (Escherichia coli [4]) [µmol/min/mg]	specific activity (Escherichia coli [5]) [µmol/min/mg]	specific activity [6] [µmol/min/mg]	Compound
0.05 (≈ 0.277 µM)	> 100	> 100	3.12 (≈ 17.3 µM)	0.39 (≈ 2.16 µM)	1.56 (≈ 8.64 µM)	0.2 (≈ 1.11 µM)	0.025 (≈ 0.138 µM)	1.56 (≈ 8.64 µM)	0.05 (≈ 0.277 µM)	> 100					NCC(=O)N[C@@H](CCl)C(=O)O
< 0.1	100 (≈ 449 µM)	< 0.1	1.56 (≈ 7.01 µM)	1.56 (≈ 7.01 µM)		12.5 (≈ 56.1 µM)	0.025 (≈ 0.112 µM)	> 100	< 0.0125						CC(C)[C@H](N)C(=O)N[C@@H](CCl)C(=O)O
							0.25 (≈ 1.12 µM)								CCC[C@H](N)C(=O)N[C@@H](CCl)C(=O)O
< 0.1	12.5 (≈ 52.8 µM)	< 0.1	3.12 (≈ 13.2 µM)	3.12 (≈ 13.2 µM)		6.25 (≈ 26.4 µM)	0.025 (≈ 0.106 µM)	25 (≈ 106 µM)	0.05 (≈ 0.211 µM)						CC[C@H](C)[C@H](N)C(=O)N[C@@H](CCl)C(=O)O
12.5 (≈ 59.9 µM)	> 100	6.25 (≈ 30 µM)	1.56 (≈ 7.48 µM)	< 0.1	25 (≈ 120 µM)	< 0.1	0.025 (≈ 0.12 µM)	1.56 (≈ 7.48 µM)	0.025 (≈ 0.12 µM)	50 (≈ 240 µM)					CC[C@H](N)C(=O)N[C@@H](CCl)C(=O)O
	> 100	> 100	> 100	> 100		> 100	0.78 (≈ 4.01 µM)	> 100	6.25 (≈ 32.1 µM)						NCCC(=O)N[C@@H](CCl)C(=O)O
									0.0125 (≈ 0.0642 µM)				0	0.0117	C[C@H](N)C(=O)N[C@@H](CCl)C(=O)O
1.56 (≈ 6.12 µM)	50 (≈ 196 µM)									50 (≈ 196 µM)					CSCC[C@H](N)C(=O)N[C@@H](CCl)C(=O)O
25 (≈ 106 µM)	> 100	3.12 (≈ 13.2 µM)	3.12 (≈ 13.2 µM)	< 0.1	6.25 (≈ 26.4 µM)	25 (≈ 106 µM)	0.0125 (≈ 0.0528 µM)	3.12 (≈ 13.2 µM)	0.0125 (≈ 0.0528 µM)	> 100					CCCC[C@H](N)C(=O)N[C@@H](CCl)C(=O)O
< 0.1	25 (≈ 106 µM)	< 0.1	3.12 (≈ 13.2 µM)	1.56 (≈ 6.59 µM)		6.25 (≈ 26.4 µM)	0.025 (≈ 0.106 µM)	50 (≈ 211 µM)	0.0125 (≈ 0.0528 µM)						CC(C)C[C@H](N)C(=O)N[C@@H](CCl)C(=O)O

Second part, the compound before the results:

Compound	MIC (Streptococcus pyogenes) [µg/mL]	MIC (Proteus mirabilis) [µg/mL]	MIC (Enterococcus faecalis) [µg/mL]	MIC (Escherichia coli [1]) [µg/mL]	MIC (Streptococcus agalactiae) [µg/mL]	MIC (Enterobacter cloacae) [µg/mL]	MIC (Haemophilus influenzae) [µg/mL]	MIC (Staphylococcus aureus) [µg/mL]	MIC (Shigella flexneri) [µg/mL]	MIC [2] [µg/mL]	MIC (Morganella morganii) [µg/mL]	specific activity [3] [µmol/min/mg]	specific activity (Escherichia coli [4]) [µmol/min/mg]	specific activity (Escherichia coli [5]) [µmol/min/mg]	specific activity [6] [µmol/min/mg]
CSCC[C@H](N)C(=O)N[C@@H](C)C(=O)N[C@@H](CCl)C(=O)O	25 (≈ 76.7 µM)	> 100	6.25 (≈ 19.2 µM)	> 100	< 0.1	> 100	> 100	0.05 (≈ 0.153 µM)	> 100	0.025 (≈ 0.0767 µM)	> 100				
C[C@H](N)C(=O)N[C@@H](C)C(=O)N[C@@H](CCl)C(=O)O	0.2 (≈ 0.753 µM)		> 100	> 100	12.5 (≈ 47 µM)		> 100	0.025 (≈ 0.0941 µM)	> 100	0.025 (≈ 0.0941 µM)					
CN[C@@H](C)C(=O)N[C@@H](CCl)C(=O)O		> 100	100 (≈ 479 µM)	6.25 (≈ 30 µM)	6.25 (≈ 30 µM)		12.5 (≈ 59.9 µM)	0.39 (≈ 1.87 µM)	100 (≈ 479 µM)	3.12 (≈ 15 µM)					
O=C(N[C@H](CO)[C@H](O)c1ccc([N+](=O)[O-])cc1)C(Cl)Cl												0.0176	0.0541		
NC(=O)CC[C@H](N)C(=O)N[C@@H](CCl)C(=O)O	< 0.1	> 100	0.78 (≈ 3.1 µM)	1.56 (≈ 6.2 µM)	0.78 (≈ 3.1 µM)		> 100	0.05 (≈ 0.199 µM)	> 100	0.05 (≈ 0.199 µM)					
N[C@@H](CCl)C(=O)N[C@@H](CCl)C(=O)N[C@@H](CCl)C(=O)O	0.39 (≈ 1.17 µM)		< 0.1	25 (≈ 74.7 µM)	0.78 (≈ 2.33 µM)		6.25 (≈ 18.7 µM)	0.2 (≈ 0.598 µM)	6.25 (≈ 18.7 µM)	0.1 (≈ 0.299 µM)					
N[C@@H](Cc1ccccc1)C(=O)N[C@@H](CCl)C(=O)O	< 0.1	100 (≈ 369 µM)	0.39 (≈ 1.44 µM)	25 (≈ 92.3 µM)	6.25 (≈ 23.1 µM)		12.5 (≈ 46.2 µM)	0.05 (≈ 0.185 µM)	100 (≈ 369 µM)	0.05 (≈ 0.185 µM)					
CC(C)[C@H](N)C(=O)N[C@@H](C)C(=O)N[C@@H](CCl)C(=O)O	0.1 (≈ 0.34 µM)		> 100	> 100	3.12 (≈ 10.6 µM)		> 100	0.05 (≈ 0.17 µM)	> 100	0.025 (≈ 0.0851 µM)					
CSCC[C@H](N)C(=O)N[C@@H](CCl)C(=O)N[C@@H](CCl)C(=O)O	6.25 (≈ 17.3 µM)	> 100	0.05 (≈ 0.139 µM)	1.56 (≈ 4.33 µM)	< 0.1	> 100	0.39 (≈ 1.08 µM)	0.025 (≈ 0.0694 µM)	12.5 (≈ 34.7 µM)	0.0125 (≈ 0.0347 µM)	> 100				
O=C(O)[C@H](CCl)NC(=O)[C@@H]1CCCN1	6.25 (≈ 28.3 µM)	> 100	< 0.1	6.25 (≈ 28.3 µM)	12.5 (≈ 56.6 µM)		25 (≈ 113 µM)	0.39 (≈ 1.77 µM)	> 100	1.56 (≈ 7.07 µM)					

— ChEMBL document CHEMBL1123250, “Chloroalanyl antibiotic peptides: antagonism of their antimicrobial effects by L-alanine and L-alanyl peptides in gram-negative bacteria” (1986)
